The results in this text go back to PubChem BioAssay AID504348 (Broad Institute, 2011).

SMILES strings stand for the structures. Inconclusive results are not listed. Active and inactive are the calls of the source.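 How the source made its calls: active means dose curve reaching 10% of the positive control caspase signal at or below the top valid dose; inconclusive means no clear call, values can overlap the other calls; inactive means reverse-direction response, or no crossing within range.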

The nature of the assay: caspase activation in Mcl1-dependent HMC 1-8 cells, dose response, counter-screen for A1 inhibitor project, cell-based, luminescence, dry powder, set 3 (AID 504348). The following applies: caspase-Glo luminescence, 4 h; series mostly up to 35 µM. The method, boiled down: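 Material: HMC 1-8 human cancer line, low A1; Input: 2500 cells/well; Medium: RPMI-1640 plus 10% FBS; Doses: compound added by pin transfer; Schedule: 4 h compound at 37 °C, 1 h reagent at RT; Signal: CaspaseGlo luminescence; Read-out basis: caspase activation.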
On the technique in general: A counterscreen serves to expose hits that act by an unwanted route or on another target.
For `C/C(=N\Nc1nc(N2CCCCC2)nc(N2CCCCC2)n1)c1ccc(F)cc1`, the compound was classed as inactive.

For `O=c1[nH]c2ccccc2c(Cl)c1[N+](=O)[O-]`, the outcome was inactive.

As for `Cc1ccc(Sc2c([N+](=O)[O-])c(=O)n(Cc3ccccc3)c3ccccc23)cc1`, the compound was classed as inactive. Under `Cn1c(=O)c(Sc2ccccn2)c(Sc2ccccn2)c2ccccc21` stands “inactive”. The entry for `COCCn1c(=O)c([N+](=O)[O-])c(Sc2ccc(C)cc2)c2ccccc21` is “inactive”; for `COc1ccc(N2CCN(c3nc(NCCc4ccc(OC)c(OC)c4)nc(N4CCOCC4)n3)CC2)cc1` it is “inactive”.

Regarding `CCn1c(=O)c([N+](=O)[O-])c(Sc2ccc(C)cc2)c2ccccc21`, the outcome was inactive. In the case of `COc1ccc(CCNc2nc(N3CCOCC3)nc(N3CCOCC3)n2)cc1OC`, the call was inactive. Under `COc1nc2ccccc2c(Sc2ccc(C)cc2)c1[N+](=O)[O-]` stands “inactive”; under `O=C(COc1ccc(Cl)cc1Cl)NNc1nc(N2CCOCC2)nc(N2CCOCC2)n1`, “inactive”. With `COc1ccc(CCNc2nc(N3CCCC3)nc(N3CCCC3)n2)cc1OC`, the compound was called inactive.
